Assay [1] has as its target T1, Macrophage migration inhibitory factor (Homo sapiens) (UniProt P14174).
T1 sequence (whole entry): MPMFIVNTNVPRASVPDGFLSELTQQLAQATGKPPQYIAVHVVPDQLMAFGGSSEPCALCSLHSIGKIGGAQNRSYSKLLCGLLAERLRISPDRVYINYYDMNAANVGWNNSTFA
The experiment in a line: Inhibitory activity against macrophage migration inhibitory factor tautomerase (MIF) at a concentration of 0.125 mM. The method, boiled down: (§1)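 Recombinant human MIF expressed in E. coli. The substrate is L-dopachrome methyl ester, generated by oxidizing 10 mM precursor stocks in 10 mM sodium phosphate, pH 6.0, with sodium periodate for 10 min, then quenching with methionine. Final substrate is 0.5 mM, with test compound at the stated concentration. The reaction starts on adding MIF from a 20 mg/mL stock. Percent inhibition is taken from the absorbance decrease at 475 nm over 1 min.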

For assay [2], the target named is T1, Macrophage migration inhibitory factor (Homo sapiens). The assay is described as follows: Inhibitory activity against macrophage migration inhibitory factor tautomerase (MIF) at a concentration of 0.25 mM. In outline:
as §1

For assay [3] the target is unchanged. The experiment in a line: Inhibitory activity against macrophage migration inhibitory factor tautomerase (MIF) at a concentration of 0.06 mM. The method, boiled down: as §1
The target is the same in assay [4]. The experiment in a line: Inhibitory activity against macrophage migration inhibitory factor tautomerase (MIF) at a concentration of 0.5 mM. The method, boiled down: as §1
Assay [5] has the same target. The assay is described as follows: Inhibitory activity against macrophage migration inhibitory factor tautomerase (MIF) at a concentration of 0.02 mM. The method, boiled down:
as §1

Regarding `O=C1C=C2C(=NC(C(=O)O)C2O)C=C1O` (stereo not drawn), the inhibition was determined as 41% in assay [1], 98% in assay [2], 9% in assay [3] and 100% in assay [4].

Turning to `CCCC(C(N)=O)C1=CC(O)C(O)=CC1` (stereo not drawn), the inhibition in assay [4] is 0%.

As to `CC1N=C2C=C(O)C(=O)C=C2C1O` (stereo not drawn), the inhibition in assay [1] was 54%; in assay [2] it was 88%; in assay [3] it was 22%; in assay [4], 92%.

Take `C[C@@]1(C(=O)O)CC2=CC(=O)C(O)=CC2=N1`: in assay [4], the inhibition was 29%.

In turn, `COC(=O)C1(C)CC2=CC(=O)C(O)=CC2=N1` (racemic) gave an inhibition in assay [4] of 34%.

With `C[N+]1=C2C=C(O)C(=O)C=C2C(O)C1` (stereo not drawn), the inhibition worked out at 54% in assay [1], 79% in assay [2], 98% in assay [4] and 21% in assay [5].

`CC1(C(=O)O)CC2=CC(=O)C(O)=CC2=N1` (racemic) had an inhibition in assay [4] of 35%.

`COC(=O)[C@]1(C)CC2=CC(=O)C(O)=CC2=N1` showed an inhibition in assay [4] of 45%.

In the case of `CCOC(=O)/C=C/C1=CC(O)C(O)=CC1` (stereo not drawn), the inhibition in assay [4] is 0%.

Source of the values: ChEMBL document CHEMBL1131879, “Inhibition of macrophage migration inhibitory factor (MIF) tautomerase activity by dopachrome analogs” (Bioorg Med Chem Lett, 1999).
